Test results published in ChEMBL document CHEMBL1142289, “Discovery of sulfonylalkylamides: A new class of orally active factor Xa inhibitors” (Bioorg Med Chem, 2008).
Blank lines part the entries; values can stand above or below the compound they belong to.

Key:
Coagulation factor X = Coagulation factor X (Homo sapiens, UniProt P00742); assay: Inhibition of human factor 10a
In short: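 Human FXa was preincubated with compound in DMSO; 3 mM chromogenic substrate (stock) was added for 10 min at 37 °C. Inhibition was computed against DMSO control, with IC50 from least-squares regression; duplicate means.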

Plasma [1] = assay: Anticoagulant potency in human plasma assessed as concentration required to double prothrombin time after 4 mins; type: functional
In short: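 Human normal plasma was preincubated with compound in DMSO at 37 °C for 4 min. Clotting was started with thromboplastin and PT was timed on an automatic coagulometer. Prolongation was referenced to DMSO vehicle, and PT2 (clotting-time doubling concentration) was obtained from a least-squares regression line. Duplicate measurements, averaged.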

Plasma [2] = assay: Anticoagulant potency in mouse plasma assessed as concentration required to double prothrombin time after 4 mins; type: functional
Mus musculus = assay: Ex vivo anticoagulant potency in ICR mouse blood at 30 mg/kg, po after 1 hr expressed as ratio of prothrombin time in drug treated animal to control; type: functional
In short: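 Male ICR mice (30-35 g), fasted >12 h, received compound orally at 30 mg/kg as a suspension in 0.5% methylcellulose; controls got vehicle alone (n = 3-5). Aortic blood was taken at 1 h under pentobarbital into 3.8% citrate (9:1). Platelet-poor plasma (1000g, 10 min) was preincubated 4 min at 37 °C, then thromboplastin added. Clotting time expressed as ratio versus control.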

CYP3A4 = CYP3A4 (Homo sapiens, UniProt P08684); assay: Inhibition of human CYP3A4 at 1 uM by spectrofluorimeter; type: ADME
In short: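 Microsomes from CYP3A4-expressing insect cells were incubated with 40 µM 7-benzyloxyquinoline and 1 µM test compound. Metabolite formed was quantified with a spectrofluorometer.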

Prothrombin = Prothrombin (Homo sapiens, UniProt P00734); assay: Inhibition of human thrombin
In short: (§1)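 Chromogenic assays at 37 °C. Final enzyme levels: thrombin 0.080 U/mL, trypsin 0.040 µg/mL, plasmin 0.040 U/mL, kallikrein 0.020 U/mL, t-PA 4000 U/mL. Compound was preincubated with enzyme in buffer for 30 min, then substrate added and p-nitroanilide release monitored continuously for 5 min at 405 nm. Ki taken from Lineweaver–Burk plots across substrate concentrations.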

Plasma kallikrein = Plasma kallikrein (Homo sapiens, UniProt P03952); assay: Inhibition of human kallikrein; in short: as §1
Trypsin = Trypsin (Homo sapiens, UniProt P07477+P07478+P35030); assay: Inhibition of human trypsin; type: protein assay; in short: as §1
Plasminogen = Plasminogen (Homo sapiens, UniProt P00747); assay: Inhibition of human plasmin; in short: as §1
[3] = biological target: Tissue-type plasminogen activator (Homo sapiens, UniProt P00750); assay: Inhibition of human tPA; in short: as §1
[4] = Drug concentration in cynomolgus monkey at 1 mg/kg, iv after 5 mins; type: ADME, organism-based, Macaca fascicularis; design: dose 1 mg/kg, route intravenous; conditions: in vivo, read-out: Activity
In short: (§2)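 Male cynomolgus monkeys (n = 3), fasted; dosed iv (1 mg/kg in DMA/PEG400) or po (1 mg/kg, 0.5% methylcellulose suspension). Femoral vein blood drawn up to 24 h; plasma deproteinized with acetonitrile, diluted with 0.01 M ammonium formate pH 3.0, and analysed by LC/MS/MS (ODS column, positive ion turbo ionspray). Values given as mean ± SD of three determinations.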

Cynomolgus monkey [5] = assay: AUC in cynomolgus monkey at 1 mg/kg, iv; type: ADME, organism-based, Macaca fascicularis, Plasma; design: dose 1 mg/kg, route intravenous; conditions: in vivo; in short: as §2
[6] = Mean residence time in cynomolgus monkey at 1 mg/kg, iv; type: ADME, organism-based, Macaca fascicularis; design: dose 1 mg/kg, route intravenous; conditions: in vivo; in short: as §2
[7] = Volume of distribution at steady state in cynomolgus monkey at 1 mg/kg, iv; type: ADME, organism-based, Macaca fascicularis; design: dose 1 mg/kg, route intravenous; conditions: in vivo, read-out: Vdss; in short: as §2
[8] = Total clearance in cynomolgus monkey at 1 mg/kg, iv; type: ADME, organism-based, Macaca fascicularis; design: dose 1 mg/kg, route intravenous; conditions: in vivo; in short: as §2
[9] = Cmax in cynomolgus monkey at 1 mg/kg, po; type: ADME, organism-based, Macaca fascicularis; design: dose 1 mg/kg, route oral; conditions: in vivo; in short: as §2
[10] = Tmax in cynomolgus monkey at 1 mg/kg, po; type: ADME, organism-based, Macaca fascicularis; design: dose 1 mg/kg, route oral; conditions: in vivo; in short: as §2
[11] = AUC in cynomolgus monkey at 1 mg/kg, po; type: ADME, organism-based, Macaca fascicularis; design: dose 1 mg/kg, route oral; conditions: plasma; in short: as §2
[12] = Mean residence time in cynomolgus monkey at 1 mg/kg, po; type: ADME, organism-based, Macaca fascicularis; design: dose 1 mg/kg, route oral; conditions: in vivo; in short: as §2
[13] = Oral bioavailability in cynomolgus monkey at 1 mg/kg; type: ADME, organism-based, Macaca fascicularis; conditions: in vivo; in short: as §2
Cynomolgus monkey [14] = assay: Ex vivo anticoagulant potency in cynomolgus monkey blood assessed as prothrombin time prolongation at 3 mg/kg, po after 0.5 hr; type: functional, Macaca fascicularis
In short: (§3)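 Male cynomolgus monkeys (3.5-4 kg), fasted >12 h, n = 3, given 3 mg/kg orally. Femoral vein blood was drawn into 3.8% citrate (9:1) at intervals, spun at 1000g for 10 min to platelet-poor plasma, and PT measured with thromboplastin on a coagulometer. Results are % of basal value, mean ± SEM.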

Cynomolgus monkey [15] = assay: Ex vivo anticoagulant potency in cynomolgus monkey blood assessed as prothrombin time prolongation at 3 mg/kg, po after 1 hr; type: functional, Macaca fascicularis; in short: as §3
Cynomolgus monkey [16] = assay: Ex vivo anticoagulant potency in cynomolgus monkey blood assessed as prothrombin time prolongation at 3 mg/kg, po after 2 hrs; type: functional, Macaca fascicularis; in short: as §3
Cynomolgus monkey [17] = assay: Ex vivo anticoagulant potency in cynomolgus monkey blood assessed as prothrombin time prolongation at 3 mg/kg, po after 4 hrs; type: functional, Macaca fascicularis; in short: as §3
Cynomolgus monkey [18] = assay: Ex vivo anticoagulant potency in cynomolgus monkey blood assessed as prothrombin time prolongation at 3 mg/kg, po after 8 hrs; type: functional, Macaca fascicularis; in short: as §3
Plasma [19] = assay: Anticoagulant potency in cynomolgus monkey plasma assessed as concentration required to double prothrombin time; type: functional, Macaca fascicularis

Chain of CYP3A4 (P08684 whole entry): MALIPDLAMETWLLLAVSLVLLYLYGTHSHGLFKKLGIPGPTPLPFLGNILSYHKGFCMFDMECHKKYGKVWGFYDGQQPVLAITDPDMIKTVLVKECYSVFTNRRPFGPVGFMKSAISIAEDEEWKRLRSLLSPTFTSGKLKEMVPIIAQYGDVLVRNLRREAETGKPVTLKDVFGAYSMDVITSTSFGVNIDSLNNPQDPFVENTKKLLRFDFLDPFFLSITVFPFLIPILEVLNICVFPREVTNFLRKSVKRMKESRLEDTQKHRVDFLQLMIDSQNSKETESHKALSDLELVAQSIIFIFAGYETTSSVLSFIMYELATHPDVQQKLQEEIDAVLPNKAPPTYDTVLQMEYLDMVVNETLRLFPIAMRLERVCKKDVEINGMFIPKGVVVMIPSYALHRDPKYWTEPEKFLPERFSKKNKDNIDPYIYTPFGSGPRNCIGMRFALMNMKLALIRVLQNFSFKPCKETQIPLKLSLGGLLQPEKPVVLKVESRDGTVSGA
Chain of Coagulation factor X (P00742 41-179 limits assumed): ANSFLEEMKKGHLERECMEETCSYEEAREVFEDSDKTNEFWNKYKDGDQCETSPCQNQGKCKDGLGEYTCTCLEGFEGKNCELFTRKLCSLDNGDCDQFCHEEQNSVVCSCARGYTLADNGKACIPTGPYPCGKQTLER
Chain of Coagulation factor X (P00742 235-488 limits assumed): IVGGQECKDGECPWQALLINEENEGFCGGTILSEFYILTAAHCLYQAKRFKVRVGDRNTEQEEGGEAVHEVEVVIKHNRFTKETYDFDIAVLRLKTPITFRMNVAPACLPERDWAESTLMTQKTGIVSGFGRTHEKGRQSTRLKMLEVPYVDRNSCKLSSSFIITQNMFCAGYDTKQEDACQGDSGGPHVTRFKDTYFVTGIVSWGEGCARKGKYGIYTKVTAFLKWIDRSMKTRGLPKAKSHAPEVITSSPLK
Chain of Plasminogen (P00747 97-580 limits assumed): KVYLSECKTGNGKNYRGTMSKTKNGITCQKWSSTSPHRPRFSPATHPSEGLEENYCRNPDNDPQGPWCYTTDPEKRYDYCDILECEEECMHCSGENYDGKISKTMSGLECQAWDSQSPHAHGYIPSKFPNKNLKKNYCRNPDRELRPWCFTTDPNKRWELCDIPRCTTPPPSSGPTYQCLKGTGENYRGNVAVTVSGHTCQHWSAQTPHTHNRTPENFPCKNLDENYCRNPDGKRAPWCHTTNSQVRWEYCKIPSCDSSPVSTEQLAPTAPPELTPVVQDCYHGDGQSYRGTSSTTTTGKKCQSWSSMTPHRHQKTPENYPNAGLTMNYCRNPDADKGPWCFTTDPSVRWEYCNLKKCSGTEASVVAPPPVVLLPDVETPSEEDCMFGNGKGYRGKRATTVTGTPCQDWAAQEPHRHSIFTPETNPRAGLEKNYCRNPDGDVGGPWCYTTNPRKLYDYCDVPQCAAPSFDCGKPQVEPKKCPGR
Chain of Plasminogen (P00747 581-810 limits assumed): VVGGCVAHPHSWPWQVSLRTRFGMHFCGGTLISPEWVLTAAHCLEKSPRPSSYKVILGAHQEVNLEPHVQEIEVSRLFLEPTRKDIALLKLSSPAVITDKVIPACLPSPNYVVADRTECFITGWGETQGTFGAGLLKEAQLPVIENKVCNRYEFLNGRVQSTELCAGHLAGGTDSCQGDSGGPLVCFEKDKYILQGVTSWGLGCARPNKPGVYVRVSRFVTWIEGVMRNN
Chain of Plasma kallikrein (P03952 20-390 limits assumed): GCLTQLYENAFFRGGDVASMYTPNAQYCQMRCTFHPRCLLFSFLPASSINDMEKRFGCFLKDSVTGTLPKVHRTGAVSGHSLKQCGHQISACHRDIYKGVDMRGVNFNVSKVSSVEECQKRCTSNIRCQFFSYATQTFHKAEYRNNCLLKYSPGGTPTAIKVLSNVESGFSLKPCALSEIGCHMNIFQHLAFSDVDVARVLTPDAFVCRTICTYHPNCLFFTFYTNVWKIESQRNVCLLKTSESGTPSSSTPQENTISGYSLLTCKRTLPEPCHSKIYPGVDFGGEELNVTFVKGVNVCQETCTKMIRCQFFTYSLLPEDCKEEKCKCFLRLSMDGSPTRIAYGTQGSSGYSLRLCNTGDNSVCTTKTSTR
Chain of Plasma kallikrein (P03952 391-638 limits assumed): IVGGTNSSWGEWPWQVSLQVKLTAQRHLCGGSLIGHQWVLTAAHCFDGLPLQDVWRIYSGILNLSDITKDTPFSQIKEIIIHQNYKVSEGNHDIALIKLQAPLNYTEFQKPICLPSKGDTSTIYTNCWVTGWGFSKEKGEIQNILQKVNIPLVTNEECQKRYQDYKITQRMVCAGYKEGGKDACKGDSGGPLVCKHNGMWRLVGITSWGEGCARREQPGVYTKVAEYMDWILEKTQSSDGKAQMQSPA
Chain of Tissue-type plasminogen activator (P00750 whole entry): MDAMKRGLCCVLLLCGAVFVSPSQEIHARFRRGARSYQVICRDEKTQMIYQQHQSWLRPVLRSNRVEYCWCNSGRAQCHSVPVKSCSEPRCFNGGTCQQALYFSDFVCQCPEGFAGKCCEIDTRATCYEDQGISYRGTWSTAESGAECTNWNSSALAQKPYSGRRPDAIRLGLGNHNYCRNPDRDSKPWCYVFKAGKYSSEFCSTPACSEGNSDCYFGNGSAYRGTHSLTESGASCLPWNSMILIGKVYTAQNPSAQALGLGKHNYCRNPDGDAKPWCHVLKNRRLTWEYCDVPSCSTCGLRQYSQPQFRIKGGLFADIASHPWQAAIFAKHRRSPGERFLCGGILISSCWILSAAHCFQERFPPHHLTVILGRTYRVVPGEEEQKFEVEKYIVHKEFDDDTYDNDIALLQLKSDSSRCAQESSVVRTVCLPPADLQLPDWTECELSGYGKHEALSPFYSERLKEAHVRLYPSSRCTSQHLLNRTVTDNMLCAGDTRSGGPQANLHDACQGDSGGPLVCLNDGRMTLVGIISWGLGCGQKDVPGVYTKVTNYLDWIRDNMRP

SMILES: Cc1cc(N2CCC(N(C)C(=O)CCS(=O)(=O)c3ccc4cc(Cl)ccc4c3)CC2)ccn1
IC50 (Coagulation factor X): 61 nM | Ki (Coagulation factor X): 15 nM | Activity (Plasma [1]): 1.6 µM | Activity (Plasma [2]): 4.8 µM | Ratio (Mus musculus): 1.6 | inhibition at 1 µM (CYP3A4): 40% | Ki (Prothrombin): 7500 nM | Ki (Plasma kallikrein): 3000 nM | Ki (Trypsin): > 200000 nM | Ki (Plasminogen): > 200000 nM | Ki [3]: 67000 nM | concentration at 5 min [4]: 565 ng/mL | AUC (Cynomolgus monkey [5]): 1580 ng·h/mL | MRT [6]: 4.54 h | Vd [7]: 3.29 L/kg | clearance [8]: 12.2 mL/min/kg | Cmax [9]: 134 ng/mL | Tmax [10]: 2 h | AUC [11]: 1030 ng·h/mL | MRT [12]: 6.6 h | bioavailability [13]: 66.7% | Activity (Cynomolgus monkey [14]): 142% | Activity (Cynomolgus monkey [15]): 133.6% | Activity (Cynomolgus monkey [16]): 146.9% | Activity (Cynomolgus monkey [17]): 144.6% | Activity (Cynomolgus monkey [18]): 117.7% | Activity (Plasma [19]): 1.1 µM

SMILES: Cc1cc(N2CCC(N(C)C(=O)CCS(=O)(=O)c3cc4cc(Cl)ccc4s3)CC2)ccn1
IC50 (Coagulation factor X): > 5000 nM

SMILES: O=C(C1CCN(c2ccncc2)CC1)N1CCN(S(=O)(=O)c2ccc3cc(Cl)ccc3c2)CC1
IC50 (Coagulation factor X): 33 nM

SMILES: O=C(CCS(=O)(=O)c1ccc2cc(Cl)ccc2c1)N1CCN(c2ccncc2)CC1
IC50 (Coagulation factor X): 160 nM

SMILES: CN(C(=O)CCS(=O)(=O)c1ccc2cc(Cl)ccc2c1)C1CCN(c2ccncc2)CC1
IC50 (Coagulation factor X): 50 nM | Activity (Plasma [1]): 1 µM | Activity (Plasma [2]): 8 µM | Ratio (Mus musculus): 1.6 | inhibition at 1 µM (CYP3A4): 81%

SMILES: CC(C)N(CCCS(=O)(=O)c1ccc2cc(Cl)ccc2c1)C(=O)C1CCN(c2ccncc2)CC1
IC50 (Coagulation factor X): 250 nM | Activity (Plasma [1]): 8.4 µM

SMILES: Cc1cc(N2CCC(N(C)C(=O)CCS(=O)(=O)c3cc4ccc(Cl)cc4s3)CC2)ccn1
IC50 (Coagulation factor X): > 5000 nM

SMILES: Cc1cc(N2CCC(N(C)C(=O)CCS(=O)(=O)c3ccc4cc(Cl)ccc4c3)CC2)cc(C)n1
Activity (Plasma [1]): 1.6 µM | Activity (Plasma [2]): 4.1 µM | Ratio (Mus musculus): 1.3 | inhibition at 1 µM (CYP3A4): 40%

SMILES: CN(CCCS(=O)(=O)c1ccc2cc(Cl)ccc2c1)C(=O)C1CCN(c2ccncc2)CC1
Activity (Plasma [1]): 1.7 µM | Activity (Plasma [2]): 17 µM | Ratio (Mus musculus): 1.3

SMILES: CCOC(=O)CCN(C(=O)CCS(=O)(=O)c1ccc2cc(Cl)ccc2c1)C1CCN(c2ccncc2)CC1
Activity (Plasma [1]): 0.85 µM | Activity (Plasma [2]): 14 µM | Ratio (Mus musculus): 1

SMILES: NC(=O)CN(CCCS(=O)(=O)c1ccc2cc(Cl)ccc2c1)C(=O)C1CCN(c2ccncc2)CC1
IC50 (Coagulation factor X): 120 nM | Activity (Plasma [1]): 2.1 µM

SMILES: CC(=N)N1CC[C@H](Oc2ccc([C@H](Cc3ccc4ccc(C(=N)N)cc4c3)C(=O)O)cc2)C1 [DX-9065A]
Activity (Plasma [1]): 0.69 µM | Activity (Plasma [2]): 6.8 µM

Continued, in another order:

IC50 (Coagulation factor X): 470 nM
SMILES: O=C(NCCCS(=O)(=O)c1ccc2cc(Cl)ccc2c1)C1CCN(c2ccncc2)CC1

IC50 (Coagulation factor X): 720 nM
SMILES: Cc1ccc2cc(S(=O)(=O)CCC(=O)N(C)C3CCN(c4ccnc(C)c4)CC3)ccc2c1

IC50 (Coagulation factor X): 140 nM
SMILES: CN(C(=O)CCCS(=O)(=O)c1ccc2cc(Cl)ccc2c1)C1CCN(c2ccncc2)CC1

IC50 (Coagulation factor X): 120 nM
SMILES: CCN(CCCS(=O)(=O)c1ccc2cc(Cl)ccc2c1)C(=O)C1CCN(c2ccncc2)CC1
Activity (Plasma [1]): 3.2 µM

IC50 (Coagulation factor X): 60 nM
SMILES: CCOC(=O)CN(C(=O)CCS(=O)(=O)c1ccc2cc(Cl)ccc2c1)C1CCN(c2ccncc2)CC1
Activity (Plasma [1]): 1.1 µM | Activity (Plasma [2]): 10 µM | Ratio (Mus musculus): 1.1

IC50 (Coagulation factor X): 720 nM
SMILES: CN(C(=O)CS(=O)(=O)c1ccc2cc(Cl)ccc2c1)C1CCN(c2ccncc2)CC1

IC50 (Coagulation factor X): 110 nM | inhibition at 1 µM (CYP3A4): 21%
SMILES: CN(C(=O)CCS(=O)(=O)c1ccc2cc(Cl)ccc2c1)C1CCN(c2ccnc(CO)c2)CC1
Activity (Plasma [1]): 1.5 µM | Activity (Plasma [2]): 6.4 µM | Ratio (Mus musculus): 1.1

IC50 (Coagulation factor X): 64 nM
SMILES: CCOC(=O)CN(CCCS(=O)(=O)c1ccc2cc(Cl)ccc2c1)C(=O)C1CCN(c2ccncc2)CC1
Activity (Plasma [1]): 1.9 µM | Activity (Plasma [2]): 11 µM | Ratio (Mus musculus): 1

IC50 (Coagulation factor X): > 5000 nM
SMILES: Cc1cc(N2CCC(N(C)C(=O)CCS(=O)(=O)c3ccc4ccc(Cl)cc4c3)CC2)ccn1

IC50 (Coagulation factor X): > 5000 nM
SMILES: Cc1cc(N2CCC(N(C)C(=O)CCS(=O)(=O)c3ccc4c(Cl)cccc4c3)CC2)ccn1

IC50 (Coagulation factor X): 79 nM | inhibition at 1 µM (CYP3A4): 49%
SMILES: CN(C(=O)CCS(=O)(=O)c1ccc2cc(Cl)ccc2c1)C1CCN(c2ccnc(N)c2)CC1
Activity (Plasma [1]): 3.6 µM

IC50 (Coagulation factor X): 840 nM
SMILES: CN(CCS(=O)(=O)c1ccc2cc(Cl)ccc2c1)C(=O)C1CCN(c2ccncc2)CC1

IC50 (Coagulation factor X): 54 nM
SMILES: O=C(O)CN(CCCS(=O)(=O)c1ccc2cc(Cl)ccc2c1)C(=O)C1CCN(c2ccncc2)CC1
Activity (Plasma [1]): 1.8 µM | Activity (Plasma [2]): 14 µM | Ratio (Mus musculus): 1

IC50 (Coagulation factor X): 95 nM
SMILES: NCCN(C(=O)CCS(=O)(=O)c1ccc2cc(Cl)ccc2c1)C1CCN(c2ccncc2)CC1
Activity (Plasma [1]): 0.63 µM | Activity (Plasma [2]): 8.6 µM | Ratio (Mus musculus): 1
